Calls of active or inactive are those of the source. The rule behind the calls is not given here.
Tests used:
[1] = Clearance in Beagle dog at 1 mg/kg, iv by LC-MS/MS analysis; format: ADME, organism-based, Canis lupus familiaris; conditions: in vivo
[2] = system: Rattus norvegicus; assay: Effect on locomotor activity in Wistar rat up to 100 mg/kg, po by open field test; format: ADME, organism-based; conditions: in vivo
[3] = Volume of distribution at steady state in Wistar rat at 3 mg/kg, po or 1 mg/kg, iv by LC-MS/MS analysis; format: ADME, organism-based; conditions: Wistar, in vivo, read-out: Vdss
How it was run: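 Fasted male Wistar rats were dosed orally and intravenously, with water for injection as the vehicle for both routes, at dosing volumes of 10 mL/kg p.o. and 2 mL/kg i.v.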

[4] = Dissociation constant, pKa2 of the compound by potentiometric titration assay; format: physicochemical
[5] = Tmax in Beagle dog at 3 mg/kg, po or 1 mg/kg, iv by LC-MS/MS analysis; format: ADME, organism-based, Canis lupus familiaris; conditions: in vivo
[6] = Mutagenicity in Salmonella typhimurium TA100 in absence of metabolic activation by Ames test; format: toxicity; conditions: salmonella enterica subsp. enterica serovar typhimurium
How it was run: (§1)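 Reverse-mutation test in Salmonella typhimurium TA1537, TA1535, TA98 and TA100 and in E. coli WP2 uvrA, run with and without metabolic activation.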

[7] = Dissociation constant, pKa1 of the compound by potentiometric titration assay; format: physicochemical
[8] = Mutagenicity in Salmonella typhimurium TA1535 in presence of metabolic activation by Ames test; format: toxicity; conditions: salmonella enterica subsp. enterica serovar typhimurium
[9] = Mutagenicity in Salmonella typhimurium TA98 in absence of metabolic activation by Ames test; format: toxicity; conditions: salmonella enterica subsp. enterica serovar typhimurium
[10] = Mutagenicity in Salmonella typhimurium TA100 in presence of metabolic activation by Ames test; format: toxicity; conditions: salmonella enterica subsp. enterica serovar typhimurium; how it was run: as §1
[11] = Partition coefficient, log P of the compound; format: physicochemical; conditions: octanol/water
[12] = Metabolic stability in rat hepatocytes after 30 mins by LC-MS/MS analysis; format: ADME, cell-based, Hepatocyte; conditions: read-out: Stability
[13] = Metabolic stability in human liver microsomes in presence of NADPH after 30 mins by LC-MS/MS analysis; format: ADME, Microsome; conditions: read-out: Stability
[14] = system: Bone marrow cell; assay: Clastogenic activity in micronucleus of mouse bone marrow cells; format: toxicity, cell-based
[15] = target: T1, Cytochrome P450 2B6 (Homo sapiens, UniProt P20813); assay: Inhibition of CYP2B6 (unknown origin); format: ADME
T1 sequence (P20813 whole entry): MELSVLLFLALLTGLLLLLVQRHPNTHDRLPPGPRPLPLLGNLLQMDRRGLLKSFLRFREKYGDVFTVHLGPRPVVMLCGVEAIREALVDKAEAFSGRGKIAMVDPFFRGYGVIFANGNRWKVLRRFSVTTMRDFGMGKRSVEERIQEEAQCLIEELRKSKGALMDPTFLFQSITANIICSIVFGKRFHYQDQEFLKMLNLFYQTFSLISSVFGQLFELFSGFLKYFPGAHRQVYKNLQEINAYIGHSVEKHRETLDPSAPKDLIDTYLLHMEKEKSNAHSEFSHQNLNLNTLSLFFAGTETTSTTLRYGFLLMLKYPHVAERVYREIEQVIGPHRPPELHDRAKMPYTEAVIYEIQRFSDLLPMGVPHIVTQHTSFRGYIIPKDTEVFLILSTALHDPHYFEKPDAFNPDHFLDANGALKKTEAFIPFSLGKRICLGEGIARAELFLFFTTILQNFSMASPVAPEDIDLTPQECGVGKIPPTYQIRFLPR

[16] = system: Rattus norvegicus; assay: In vivo receptor occupancy at histamine 3 receptor in po dosed Wistar rat frontal cortex after 1 to 24 hrs by LC-MS/MS analysis; format: functional
[17] = Metabolic stability in monkey liver microsomes in presence of NADPH after 30 mins by LC-MS/MS analysis; format: ADME, Macaca mulatta, Microsome; conditions: rhesus monkey, read-out: Stability
[18] = target: Cytochrome P450 2E1 (Homo sapiens, UniProt P05181); assay: Inhibition of CYP2E1 (unknown origin); format: ADME
[19] = target: Cytochrome P450 2C9 (Homo sapiens, UniProt P11712); assay: Inhibition of CYP2C9 (unknown origin); format: ADME
[20] = system: PBL; assay: Clastogenic activity in human peripheral blood lymphocytes by chromosomal aberration test; format: toxicity, cell-based
[21] = target: Cytochrome P450 3A4 (Homo sapiens, UniProt P08684); assay: Inhibition of CYP3A4 in human liver microsomes using midazolam as substrate after 2 mins by LC-MS/MS analysis; format: ADME
[22] = Metabolic stability in dog liver microsomes in presence of NADPH after 30 mins by LC-MS/MS analysis; format: ADME, Canis lupus familiaris, Microsome; conditions: read-out: Stability
[23] = Metabolic stability in dog hepatocytes after 30 mins by LC-MS/MS analysis; format: ADME, cell-based, Canis lupus familiaris, Hepatocyte; conditions: read-out: Stability
[24] = Mutagenicity in Salmonella typhimurium TA1537 in presence of metabolic activation by Ames test; format: toxicity; conditions: salmonella enterica subsp. enterica serovar typhimurium
[25] = AUC (0 to 24 hrs) in Wistar rat at 1 mg/kg, iv by LC-MS/MS analysis; format: ADME, organism-based; parameters: time < 24 hr, dose 1 mg/kg, route intravenous; conditions: Wistar, in vivo
How it was run: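 Fasted male Wistar rats; compound in water for injection, given i.v. (2 mL/kg) or p.o. (10 mL/kg). Plasma exposure measured as AUC0-24hr.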

[26] = system: Rattus norvegicus; assay: Effect on striatal dopamine levels in Wistar rat at 100 mg/kg, po by microdialysis; format: ADME, organism-based; conditions: in vivo
[27] = target: Cytochrome P450 2C19 (Homo sapiens, UniProt P33261); assay: Inhibition of CYP2C19 (unknown origin); format: ADME
[28] = Metabolic stability in rat liver microsomes in presence of NADPH after 30 mins by LC-MS/MS analysis; format: ADME, Microsome; conditions: read-out: Stability
[29] = Clearance in Wistar rat at 1 mg/kg, iv by LC-MS/MS analysis; format: ADME, organism-based; conditions: in vivo
How it was run: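 Fasted male Wistar rats dosed i.v. in water for injection at 2 mL/kg. Clearance and half-life derived from the i.v. plasma profile.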

[30] = Toxicity in Wistar rat up to 100 mg/kg, po by Irwin's test; format: organism-based; conditions: in vivo
How it was run: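 CNS safety was screened with a modified Irwin's test at oral doses up to 100 mg/kg.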

[31] = Apparent permeability across basolateral to apical side in human Caco2 cells at 10 uM; format: ADME, cell-based; conditions: Caco-2
How it was run: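 Caco-2 monolayers; bidirectional permeability measured at 10 µM, with and without the P-gp inhibitor verapamil.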

[32] = Mutagenicity in Escherichia coli WP2 in absence of metabolic activation by Ames test; format: toxicity; how it was run: as §1
[33] = system: Rattus norvegicus; assay: Induction of wake promoting activity in orexin-B-saporin lesioned Wistar rat assessed as decrease in number of direct REM sleep onset episodes at 10 to 30 mg/kg, po dosed 15 mins before start of dark phase; format: functional, organism-based
How it was run: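 Rats carried epidural frontal-cortex EEG screws, nuchal EMG leads, and bilateral lateral hypothalamic orexin-B-saporin (490 ng/0.8 µl). After at least 3 weeks' recovery, they were dosed 15 min before lights-off in a crossover design with a 1-week washout. Wake, NREM and REM time was totalled over 3 h. DREM was scored as REM after ≥60 s wake. Dunnett's test was used.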

[34] = Metabolic stability in human hepatocytes after 30 mins by LC-MS/MS analysis; format: ADME, cell-based, Hepatocyte; conditions: read-out: Stability
[35] = system: CHO-K1; assay: Cytotoxicity in CHOK1 cells up to 300 uM incubated for 24 hrs by MTT assay; format: cell-based, Cricetulus griseus; conditions: chinese hamster, cho-k1, 24 h

Cytochrome P450 2C9, sequence (P11712 whole entry): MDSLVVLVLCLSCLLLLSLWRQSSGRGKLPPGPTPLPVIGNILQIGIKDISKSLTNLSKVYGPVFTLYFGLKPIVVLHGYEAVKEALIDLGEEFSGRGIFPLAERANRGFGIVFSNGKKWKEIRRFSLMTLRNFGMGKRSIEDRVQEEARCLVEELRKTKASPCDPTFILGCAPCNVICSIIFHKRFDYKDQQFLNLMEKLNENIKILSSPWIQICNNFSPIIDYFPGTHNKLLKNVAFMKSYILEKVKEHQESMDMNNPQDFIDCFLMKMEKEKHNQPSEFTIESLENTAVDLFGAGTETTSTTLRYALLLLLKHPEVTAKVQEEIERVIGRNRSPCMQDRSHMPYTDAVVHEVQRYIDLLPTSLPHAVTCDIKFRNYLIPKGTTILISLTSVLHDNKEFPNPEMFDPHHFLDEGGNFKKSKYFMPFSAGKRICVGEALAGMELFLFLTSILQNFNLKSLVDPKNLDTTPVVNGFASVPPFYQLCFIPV
Cytochrome P450 2E1, sequence (P05181 whole entry): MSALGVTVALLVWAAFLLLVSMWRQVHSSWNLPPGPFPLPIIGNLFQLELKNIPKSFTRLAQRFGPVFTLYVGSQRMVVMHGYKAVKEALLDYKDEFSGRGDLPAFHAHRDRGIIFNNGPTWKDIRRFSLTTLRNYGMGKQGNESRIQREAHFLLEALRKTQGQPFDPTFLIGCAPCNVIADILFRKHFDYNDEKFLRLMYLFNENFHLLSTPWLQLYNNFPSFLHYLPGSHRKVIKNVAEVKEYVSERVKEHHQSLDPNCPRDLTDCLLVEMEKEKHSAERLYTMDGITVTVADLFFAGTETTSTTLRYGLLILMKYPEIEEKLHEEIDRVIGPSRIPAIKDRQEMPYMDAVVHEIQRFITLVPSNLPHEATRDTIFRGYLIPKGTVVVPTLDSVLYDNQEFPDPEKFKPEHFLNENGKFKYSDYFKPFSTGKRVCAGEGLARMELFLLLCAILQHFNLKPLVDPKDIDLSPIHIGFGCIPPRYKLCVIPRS
Cytochrome P450 2C19, sequence (P33261 whole entry): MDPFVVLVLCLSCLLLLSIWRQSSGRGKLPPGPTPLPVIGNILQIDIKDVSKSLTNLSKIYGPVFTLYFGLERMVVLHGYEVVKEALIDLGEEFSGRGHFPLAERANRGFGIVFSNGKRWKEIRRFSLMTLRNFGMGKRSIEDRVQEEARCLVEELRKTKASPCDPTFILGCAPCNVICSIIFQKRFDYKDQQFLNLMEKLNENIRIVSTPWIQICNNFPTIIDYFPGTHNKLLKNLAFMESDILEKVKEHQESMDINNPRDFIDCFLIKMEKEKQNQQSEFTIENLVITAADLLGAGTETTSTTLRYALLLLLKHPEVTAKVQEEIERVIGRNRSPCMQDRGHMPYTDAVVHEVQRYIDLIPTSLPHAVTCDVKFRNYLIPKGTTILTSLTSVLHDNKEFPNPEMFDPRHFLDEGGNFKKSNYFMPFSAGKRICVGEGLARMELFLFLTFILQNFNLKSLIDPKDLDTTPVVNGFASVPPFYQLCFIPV
Cytochrome P450 3A4, sequence (P08684 whole entry): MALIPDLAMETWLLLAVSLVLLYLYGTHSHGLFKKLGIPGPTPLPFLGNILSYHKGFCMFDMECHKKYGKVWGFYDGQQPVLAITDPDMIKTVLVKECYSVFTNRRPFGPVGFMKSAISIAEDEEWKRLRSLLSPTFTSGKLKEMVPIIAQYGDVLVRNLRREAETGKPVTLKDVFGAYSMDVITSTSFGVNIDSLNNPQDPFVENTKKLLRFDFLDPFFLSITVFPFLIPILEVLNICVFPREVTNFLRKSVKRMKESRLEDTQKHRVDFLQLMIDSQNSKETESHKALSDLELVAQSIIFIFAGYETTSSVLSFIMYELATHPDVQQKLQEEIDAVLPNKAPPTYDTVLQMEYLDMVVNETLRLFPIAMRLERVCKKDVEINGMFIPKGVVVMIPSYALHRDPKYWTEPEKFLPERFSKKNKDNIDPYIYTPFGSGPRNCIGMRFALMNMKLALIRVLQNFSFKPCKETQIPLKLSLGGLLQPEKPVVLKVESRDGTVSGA

Cl.Cl.O=C(CN1CCOCC1)Nc1ccc(OC2CCN(C3CCC3)CC2)cc1
clearance [1]: 36 mL/min/kg | Activity [2]: Non-Toxic | Vd [3]: 5 L/kg | pKa [4]: 4.9 | Tmax [5]: 15 to 60 min | Activity [6]: Non-Toxic | pKa [7]: 8.5 | Activity [8]: Non-Toxic | Activity [9]: Non-Toxic | Activity [10]: Non-Toxic | logP [11]: 2.2 | remaining at 0.5 h [12]: 37% | remaining at 0.5 h [13]: < 5% | Activity [14]: Non-Toxic | IC50 [15]: > 45 µM | ED50 [16]: 0.24 mg/kg | ED80 [16]: 3.05 mg/kg | Occ [16]: Dose-dependent effect | remaining at 0.5 h [17]: 35% | IC50 [18]: > 10 µM | IC50 [19]: > 45 µM | Activity [20]: Non-Toxic | IC50 [21]: > 45 µM | remaining at 0.5 h [22]: 13% | remaining at 0.5 h [23]: 33% | Activity [24]: Non-Toxic | AUC(0-t) at 24 h [25]: 263 ng·h/mL | Activity [26]: Non-Toxic | IC50 [27]: > 45 µM | remaining at 0.5 h [28]: 27% | clearance [29]: 63 mL/min/kg | Activity [30]: Non-Toxic | Papp B→A at 10 µM [31]: 30.8 ×10⁻⁶ cm/s | Activity [32]: Non-Toxic | Activity [33]: Active | remaining at 0.5 h [34]: < 5% | Activity [35]: Non-Toxic

Source: ChEMBL document CHEMBL4368912, “Discovery and Development of N-[4-(1-Cyclobutylpiperidin-4-yloxy)phenyl]-2-(morpholin-4-yl)acetamide Dihydrochloride (SUVN-G3031): A Novel, Potent, Selective, and Orally Active Histamine H3 Receptor Inverse Agonist with Robust Wake-Promoting Activity” (J Med Chem, 2019)
